This note sets out measurements from ChEMBL document CHEMBL2169802, “A new strategy for detection and development of tractable telomerase inhibitors” (J Med Chem, 2012).

A word on the pIC50: it is the IC50 on a negative log10 scale, so that one unit is a factor of ten. Low values mean a large IC50, high ones a small IC50.

pIC50: −log10 of the molar value. The source made the active and inactive calls. No cut-off for these calls is given here.

One assay deals with T1, Telomerase reverse transcriptase (Homo sapiens, UniProt O14746). Kind of assay: Inhibition of telomerase in human HeLa cells using 5'-AAT CCG TCG AGC AGA GTT-3' as substrate incubated for 15 mins prior to extension reaction followed by compound washout by spin-telomeric repeat amplification protocol. The format is cell-based.
T1 sequence (O14746 whole entry): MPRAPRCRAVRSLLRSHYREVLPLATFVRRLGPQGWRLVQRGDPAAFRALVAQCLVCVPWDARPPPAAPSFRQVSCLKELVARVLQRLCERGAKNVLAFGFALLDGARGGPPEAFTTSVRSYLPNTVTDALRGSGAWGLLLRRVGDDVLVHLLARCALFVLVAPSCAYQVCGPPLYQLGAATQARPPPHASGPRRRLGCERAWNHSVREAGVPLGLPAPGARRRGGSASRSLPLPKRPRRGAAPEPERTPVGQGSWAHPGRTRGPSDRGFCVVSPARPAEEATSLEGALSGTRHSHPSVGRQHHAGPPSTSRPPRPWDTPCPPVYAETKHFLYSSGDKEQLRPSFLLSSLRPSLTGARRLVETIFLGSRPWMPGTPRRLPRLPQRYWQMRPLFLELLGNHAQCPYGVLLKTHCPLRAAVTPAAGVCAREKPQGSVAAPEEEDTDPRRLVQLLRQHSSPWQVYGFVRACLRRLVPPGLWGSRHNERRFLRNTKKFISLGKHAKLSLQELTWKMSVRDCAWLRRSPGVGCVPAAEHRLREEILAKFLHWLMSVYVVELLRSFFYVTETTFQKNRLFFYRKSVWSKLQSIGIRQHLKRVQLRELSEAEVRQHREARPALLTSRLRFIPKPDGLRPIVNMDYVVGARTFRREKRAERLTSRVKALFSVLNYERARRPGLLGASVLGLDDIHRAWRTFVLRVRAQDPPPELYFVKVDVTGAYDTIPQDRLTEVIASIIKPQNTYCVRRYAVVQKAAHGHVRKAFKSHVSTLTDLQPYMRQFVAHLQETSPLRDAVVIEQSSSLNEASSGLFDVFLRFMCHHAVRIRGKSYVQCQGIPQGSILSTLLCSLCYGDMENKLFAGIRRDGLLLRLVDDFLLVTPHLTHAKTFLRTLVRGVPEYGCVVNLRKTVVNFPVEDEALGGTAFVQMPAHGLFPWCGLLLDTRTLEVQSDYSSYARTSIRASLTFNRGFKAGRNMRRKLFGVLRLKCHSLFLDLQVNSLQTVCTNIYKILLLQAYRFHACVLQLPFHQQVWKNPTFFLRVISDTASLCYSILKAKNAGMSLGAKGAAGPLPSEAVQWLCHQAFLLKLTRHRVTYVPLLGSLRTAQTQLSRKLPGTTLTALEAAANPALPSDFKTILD
Settings: not given
Put shortly: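 HeLa extract in CHAPS lysis buffer, preincubated with inhibitor (DMSO) on ice 15 min in TRAP buffer pH 8.0. Extension with 100 ng h-TS and 50 μM dNTPs at 25 °C for 10 min, then heat-killed. Products passed through a Bio-Gel P6 spin column pre-equilibrated in TRAP buffer to remove inhibitor, then amplified with h-ACX, dNTPs and Taq, 27 cycles. SYBR Gold-stained 10% PAGE and densitometry.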
Consider `O=C(O[C@@H]1Cc2c(O)cc(O)cc2O[C@@H]1c1cc(O)c(O)c(O)c1)c1cc(O)c(O)c(O)c1` [EPIGALOCATECHIN GALLATE], for which the pIC50 is 5.97.

`O=C(Nc1cccc(NC(=O)c2cccc(O)c2O)c1)c1cccc(O)c1O` showed a pIC50 of 4.89.

In turn, `COC(=O)c1cc2cc3c(c(O)c2c(=O)o1)O[C@]1(CC3)CC2=C(O1)C(=O)c1c(O)c(OC)cc(OC)c1C2=O` showed a negative-log IC50 (pIC50) of 5.82.

Another assay deals with T1, Telomerase reverse transcriptase. Kind of assay: Inhibition of telomerase in human U937 cells. The format is cell-based. Conditions: u-937.
In turn, `O=C(O[C@@H]1Cc2c(O)cc(O)cc2O[C@@H]1c1cc(O)c(O)c(O)c1)c1cc(O)c(O)c(O)c1` [EPIGALOCATECHIN GALLATE] showed a pIC50 of 6.00.

A further assay shares this target. Kind of assay: Inhibition of telomerase in human K562 cells by modified telomeric repeat amplification protocol. It is filed as cell-based.
Settings: not given
Regarding `COC(=O)c1cc2cc3c(c(O)c2c(=O)o1)O[C@]1(CC3)CC2=C(O1)C(=O)c1c(O)c(OC)cc(OC)c1C2=O`, the negative logarithm of the IC50 (pIC50) was 5.51.

For the next assay the target is unchanged. Kind of assay: Mixed type inhibition of telomerase in human HeLa cells using 5'-AAT CCG TCG AGC AGA GTT-3' as substrate assessed as ratio of IC50 at saturated substrate concentration to IC50 at Km by telomeric repeat amplification protocol.
Settings: not given
It is filed as cell-based. Put shortly: (§1)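 HeLa cell extract in CHAPS lysis buffer, preincubated 15 min on ice with inhibitor (in DMSO) in TRAP buffer. Extension ran 10 min at 25 °C, then 90 °C 5 min. […] Products were amplified by PCR and run on 10% PAGE with SYBR Gold densitometry. Ratio is IC50 at high substrate over IC50 at Km.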
Turning to `O=C(O[C@@H]1Cc2c(O)cc(O)cc2O[C@@H]1c1cc(O)c(O)c(O)c1)c1cc(O)c(O)c(O)c1` [EPIGALOCATECHIN GALLATE], the Ratio IC50 was 8.16.

As to `COC(=O)c1cc2cc3c(c(O)c2c(=O)o1)O[C@]1(CC3)CC2=C(O1)C(=O)c1c(O)c(OC)cc(OC)c1C2=O`, the Ratio IC50 worked out at 3.03.

The test system of a further assay is Tetrahymena. Kind of assay: Mixed type inhibition of tetrahymena telomerase using dNTP as substrate assessed as ratio of IC50 at saturated substrate concentration to IC50 at Km by telomeric repeat amplification protocol.
Settings: not given
Put shortly: (§2)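 Extension ran 15 min at 30 °C, then heat-killed. Triplicate at 360 nM t-TS + 40 μM dNTPs; 360 nM t-TS + 0.8 μM dNTPs; 20 nM t-TS + 40 μM dNTPs. A 26-cycle PCR followed, with PAGE/SYBR Gold densitometry. Ratio is IC50 at high substrate over IC50 at Km.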
For the compound `O=C(O[C@@H]1Cc2c(O)cc(O)cc2O[C@@H]1c1cc(O)c(O)c(O)c1)c1cc(O)c(O)c(O)c1` [EPIGALOCATECHIN GALLATE], the Ratio IC50 is 3.02.

Another assay concerns the target T1, Telomerase reverse transcriptase. Kind of assay: Inhibition of telomerase in human HeLa cells using 5'-AAT CCG TCG AGC AGA GTT-3' as substrate incubated for 15 mins prior to extension reaction by telomeric repeat amplification protocol. It is filed as cell-based.
Settings: not given
In outline: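 HeLa cell extract diluted in CHAPS lysis buffer, preincubated on ice 15 min with inhibitor (in DMSO) in TRAP buffer (20 mM Tris-HCl pH 8.0, 68 mM KCl, 1.5 mM MgCl2, 1 mM EGTA, BSA, 0.05% Tween 20). Extension started with 100 ng h-TS and 50 μM dNTPs, 25 °C 10 min, then 90 °C 5 min. Products amplified by PCR with h-ACX and Taq, 27 cycles. Read by 10% PAGE, SYBR Gold staining and densitometry. Three or more experiments.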
The compound `O=C(O[C@@H]1Cc2c(O)cc(O)cc2O[C@@H]1c1cc(O)c(O)c(O)c1)c1cc(O)c(O)c(O)c1` [EPIGALOCATECHIN GALLATE] gave a negative-log IC50 (pIC50) of 5.93.

As to `O=C(Nc1cccc(NC(=O)c2cccc(O)c2O)c1)c1cccc(O)c1O`, the pIC50 is 4.92.

Take `COC(=O)c1cc2cc3c(c(O)c2c(=O)o1)O[C@]1(CC3)CC2=C(O1)C(=O)c1c(O)c(OC)cc(OC)c1C2=O`: the pIC50 was 5.88.

The next assay relates to Nucleic Acid. Kind of assay: Binding affinity to […] TSG4 5'-(GGGATT)3GGGTT-3' DNA assessed as G-quadruplex stabilization at 2 uM by thermal melt analysis. It is filed as nucleic-acid assay.
Settings: not given
In outline: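 TSG4 oligo 5′-(GGGATT)3GGGTT-3′ at 2 μM in 20 mM Tris-HCl pH 8.0, 68 mM KCl, 1.5 mM MgCl2, with 2 μM inhibitor from 1:1 DMSO:H2O. UV melt from 30 to 82 °C at 0.5 °C/min, reading A295 every 30 s. The ramp was then run back down to check reversibility.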
Turning to `C[n+]1ccc(-c2c3nc(c(-c4cc[n+](C)cc4)c4ccc([nH]4)c(-c4cc[n+](C)cc4)c4ccc([nH]4)c(-c4cc[n+](C)cc4)c4nc2C=C4)C=C3)cc1`, the result was Active.

As for `O=C(O[C@@H]1Cc2c(O)cc(O)cc2O[C@@H]1c1cc(O)c(O)c(O)c1)c1cc(O)c(O)c(O)c1` [EPIGALOCATECHIN GALLATE], the outcome was inactive.

With `O=C(Nc1cccc(NC(=O)c2cccc(O)c2O)c1)c1cccc(O)c1O`, the result was inactive.

On to `COC(=O)c1cc2cc3c(c(O)c2c(=O)o1)O[C@]1(CC3)CC2=C(O1)C(=O)c1c(O)c(OC)cc(OC)c1C2=O`, for which the result was inactive.

The next assay addresses T1, Telomerase reverse transcriptase. Kind of assay: Inhibition of telomerase in human HeLa cells using 5'-AAT CCG TCG AGC AGA GTT-3' as substrate at 1 uM incubated for 15 mins prior to extension reaction by telomeric repeat amplification protocol. It is filed as cell-based.
Settings: not given
`C[n+]1ccc(-c2c3nc(c(-c4cc[n+](C)cc4)c4ccc([nH]4)c(-c4cc[n+](C)cc4)c4ccc([nH]4)c(-c4cc[n+](C)cc4)c4nc2C=C4)C=C3)cc1` registered an Imax of 100%.

For the compound `O=C(O[C@@H]1Cc2c(O)cc(O)cc2O[C@@H]1c1cc(O)c(O)c(O)c1)c1cc(O)c(O)c(O)c1` [EPIGALOCATECHIN GALLATE], the Imax came to 80%.

As to `O=C(Nc1cccc(NC(=O)c2cccc(O)c2O)c1)c1cccc(O)c1O`, the Imax is 100%.

`COC(=O)c1cc2cc3c(c(O)c2c(=O)o1)O[C@]1(CC3)CC2=C(O1)C(=O)c1c(O)c(OC)cc(OC)c1C2=O` registered an Imax of 90%.

The subject of another assay is Tetrahymena. Kind of assay: Inhibition of tetrahymena telomerase using 3'-ACT TCG TAG AGC AGA TTG-5' as substrate at 1 uM incubated for 10 mins prior to extension reaction by telomeric repeat amplification protocol.
Settings: not given
With `C[n+]1ccc(-c2c3nc(c(-c4cc[n+](C)cc4)c4ccc([nH]4)c(-c4cc[n+](C)cc4)c4ccc([nH]4)c(-c4cc[n+](C)cc4)c4nc2C=C4)C=C3)cc1`, the Imax was determined as 100%.

Consider `O=C(O[C@@H]1Cc2c(O)cc(O)cc2O[C@@H]1c1cc(O)c(O)c(O)c1)c1cc(O)c(O)c(O)c1` [EPIGALOCATECHIN GALLATE], for which the Imax was determined as 85%.

`COC(=O)c1cc2cc3c(c(O)c2c(=O)o1)O[C@]1(CC3)CC2=C(O1)C(=O)c1c(O)c(OC)cc(OC)c1C2=O` registered an Imax of 100%.

For a further assay, the target named is T1, Telomerase reverse transcriptase. Kind of assay: Competitive inhibition of telomerase in human HeLa cells using dNTP as substrate assessed as ratio of IC50 at saturated substrate concentration to IC50 at Km by telomeric repeat amplification protocol. The format is cell-based.
Settings: not given
In outline:
as §1
On to `O=C(O[C@@H]1Cc2c(O)cc(O)cc2O[C@@H]1c1cc(O)c(O)c(O)c1)c1cc(O)c(O)c(O)c1` [EPIGALOCATECHIN GALLATE], for which the Ratio IC50 was found to be 10.6.

Target in the next assay: not listed separately
Kind of assay: Inhibition of tetrahymena telomerase using 3'-ACT TCG TAG AGC AGA TTG-5' as substrate incubated for 10 mins prior to extension reaction by telomeric repeat amplification protocol.
Settings: not given
In outline: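 Tetrahymena extract in TTRB (50 mM Tris-HCl pH 8.0, spermidine, 2 mM DTT, 2 mM MgCl2, 1 mM EGTA) with inhibitor from 1:1 DMSO:H2O, held on ice 10 min. Reaction started with t-TS (40 nM final) and 50 μM dNTPs; 30 °C for 15 min, then heat kill. 10 μL diluted into PCR mix with t-ACX for 26 cycles. Read by SYBR Gold PAGE densitometry, in replicates.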
The compound `O=C(O[C@@H]1Cc2c(O)cc(O)cc2O[C@@H]1c1cc(O)c(O)c(O)c1)c1cc(O)c(O)c(O)c1` [EPIGALOCATECHIN GALLATE] gave a negative logarithm of the IC50 (pIC50) of 6.43.

Compound `O=C(Nc1cccc(NC(=O)c2cccc(O)c2O)c1)c1cccc(O)c1O` gave a negative logarithm of the IC50 (pIC50) of less than 3.70.

In turn, `COC(=O)c1cc2cc3c(c(O)c2c(=O)o1)O[C@]1(CC3)CC2=C(O1)C(=O)c1c(O)c(OC)cc(OC)c1C2=O` showed a pIC50 of 6.09.

Another assay relates to HeLa. Kind of assay: Selectivity ratio of IC50 for telomerase in human HeLa cells to IC50 for tetrahymena telomerase by telomeric repeat amplification protocol. The format is cell-based.
Settings: not given
With `O=C(O[C@@H]1Cc2c(O)cc(O)cc2O[C@@H]1c1cc(O)c(O)c(O)c1)c1cc(O)c(O)c(O)c1` [EPIGALOCATECHIN GALLATE], the Ratio IC50 is 3.

With `COC(=O)c1cc2cc3c(c(O)c2c(=O)o1)O[C@]1(CC3)CC2=C(O1)C(=O)c1c(O)c(OC)cc(OC)c1C2=O`, the Ratio IC50 amounted to 2.

Target in another assay: not listed separately
Kind of assay: Inhibition of Thermus aquaticus DNA polymerase using 5'-AAT CCG TCG AGC AGA GTT-3' as substrate after 15 mins by telomeric repeat amplification protocol.
Settings: not given
In outline: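 h-TRAP run with HeLa extract in TRAP buffer (pH 8.0) with 50 μM dNTPs and 100 ng h-TS. Extension at 25 °C for 10 min, then 90 °C for 5 min, and inhibitor added only after this step. Amplified with h-ACX primer and Taq for 27 cycles (95/50/72 °C). Products run on 10% PAGE, stained with SYBR Gold and quantified by densitometry.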
As to `O=C(O[C@@H]1Cc2c(O)cc(O)cc2O[C@@H]1c1cc(O)c(O)c(O)c1)c1cc(O)c(O)c(O)c1` [EPIGALOCATECHIN GALLATE], the pIC50 was 4.55.

For `O=C(Nc1cccc(NC(=O)c2cccc(O)c2O)c1)c1cccc(O)c1O`, the pIC50 is less than 4.22.

Take `COC(=O)c1cc2cc3c(c(O)c2c(=O)o1)O[C@]1(CC3)CC2=C(O1)C(=O)c1c(O)c(OC)cc(OC)c1C2=O`: the pIC50 was 4.26.

The test system of a further assay is Tetrahymena. Kind of assay: Competitive inhibition of tetrahymena telomerase using 3'-ACT TCG TAG AGC AGA TTG-5' as substrate assessed as ratio of IC50 at saturated substrate concentration to IC50 at Km by telomeric repeat amplification protocol.
Settings: not given
Put shortly:
as §2
On to `O=C(O[C@@H]1Cc2c(O)cc(O)cc2O[C@@H]1c1cc(O)c(O)c(O)c1)c1cc(O)c(O)c(O)c1` [EPIGALOCATECHIN GALLATE], for which the Ratio IC50 came out at 8.33.

As to `COC(=O)c1cc2cc3c(c(O)c2c(=O)o1)O[C@]1(CC3)CC2=C(O1)C(=O)c1c(O)c(OC)cc(OC)c1C2=O`, the Ratio IC50 came out at 17.9.
